These results are taken from ChEMBL document CHEMBL3286314, “Tetraoxane-pyrimidine nitrile hybrids as dual stage antimalarials” (J Med Chem, 2014).

The nature of series [1]: Inhibition of Plasmodium falciparum recombinant falcipain-2 after 30 mins by spectrofluorometric analysis. In short, it runs like this: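 Recombinant falcipain-2 (~1 nM) preincubated 30 min at room temperature with inhibitor (from 100× DMSO stocks) in 100 mM sodium acetate pH 5.5, 10 mM dithiothreitol. Then Z-Leu-Arg-AMC substrate added (final 25 μM). Fluorescence monitored continuously for 30 min at room temperature; IC50 from activity plots.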

Series [2] relates to Plasmodium falciparum. The experiment in a line: Antiplasmodial activity against chloroquine-sensitive Plasmodium falciparum 3D7 after 48 hrs by FACS analysis. As to conditions: 3D7, 48 h. It counts as functional, organism-based. (In general: Flow cytometry measures light scatter and fluorescence of single cells or particles in a stream.)
The test system of series [3] is Plasmodium falciparum. The experiment in a line: Antiplasmodial activity against chloroquine-resistant Plasmodium falciparum W2 after 48 hrs by FACS analysis. It counts as functional, organism-based. To be noted: W2, 48 h. Summed up: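 Synchronized ring-stage parasites cultured 48 h with multiple compound concentrations (from 1000× DMSO stocks) in RPMI 1640 with 10% human serum. Fixed in 1% formaldehyde/PBS pH 7.4 for 48 h at room temperature, stained with YOYO-1 (1 nM) in 0.1% Triton X-100/PBS. Parasitemia read by flow cytometry; IC50 from curve fits of percentage of control parasitemia.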

The subject of series [4] is Plasmodium falciparum. The experiment in a line: Inhibition of falcipain-2-mediated hemoglobin degradation in ring stage Plasmodium falciparum assessed as development of swollen digestive vacuoles at 123 nM after 24 hrs. In short, it runs like this: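 Cultured parasites exposed to 123 nM compound for 24 h starting at ring stage. Examined for swollen digestive vacuoles with erythrocyte-cytoplasm staining characteristics.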

Series [5] in a line: Cytotoxicity against HEK293T cells. It counts as cell-based, HEK-293T. As to conditions: human.
A short description of series [6]: Cytotoxicity against mouse NIH/3T3 cells. Format: cell-based, NIH3T3.
Series [7] is described as follows: Selectivity index, ratio of CC50 for HEK293T cells to IC50 for chloroquine-resistant Plasmodium falciparum W2. Format: functional, HEK-293T. In short, it runs like this:
(§1)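 SI taken as in vitro cytotoxicity IC50 on HEK293T or NIH3T3 cells divided by the P. falciparum W2 growth-inhibition IC50.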

Series [8] can be described thus: Selectivity index, ratio of CC50 for mouse NIH/3T3 cells to IC50 for chloroquine-resistant Plasmodium falciparum W2. Format: functional. In short, it runs like this: as §1
Series [9] concerns Plasmodium berghei. Put plainly: Antiplasmodial activity against liver stage Plasmodium berghei infected in human HuH7 cells assessed as decrease in parasite load at 2 uM treated for 1 hr prior to infection measured after 48 hrs by luciferase luminescence assay. To be noted: Huh-7.
Series [10] concerns Plasmodium falciparum. Put plainly: Antiplasmodial activity against atovaquone-resistant Plasmodium falciparum FCR3 after 48 hrs by FACS analysis. It counts as functional, organism-based. To be noted: FCR3, 48 h.
The test system of series [11] is Plasmodium berghei. The experiment in a line: Antiplasmodial activity against liver stage Plasmodium berghei infected in human HuH7 cells assessed as decrease in parasite load at 10 uM treated for 1 hr prior to infection measured after 48 hrs by luciferase luminescence assay. To be noted: Huh-7.
For series [12], the system named is Plasmodium berghei. The experiment in a line: Antiplasmodial activity against Plasmodium berghei ANKA infected in C57Bl/6J mouse assessed as parasitemia level at 30 mg/kg/day, ip qd for 5 days measured on day 8 post-infection by microscopic/flow cytometric analysis. It counts as functional, organism-based. In short, it runs like this:
(§2)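 C57Bl/6J mice infected intraperitoneally with 2 × 10^6 GFP-expressing P. berghei ANKA-infected erythrocytes. Treatment started at parasitemia ca. 3.9% (day 4 postinfection): 30 mg/kg bw once daily ip for 5 days. Controls received equivalent drug vehicle. Parasitemia was followed daily by microscopy and flow cytometry; disease symptoms and survival were also recorded daily.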

In series [13] the test system is Plasmodium berghei. The experiment in a line: Antiplasmodial activity against Plasmodium berghei ANKA infected in C57Bl/6J mouse assessed as parasitemia level at 30 mg/kg/day, ip qd for 5 days measured on day 18 post-infection by microscopic/flow cytometric analysis. Format: functional. To be noted: route intraperitoneal. Summed up:
as §2

Series [14] concerns Plasmodium berghei. Put plainly: Antiplasmodial activity against Plasmodium berghei ANKA infected in C57Bl/6J mouse assessed as survival at 30 mg/kg/day, ip qd for 5 days measured on day 18 post-infection. Format: functional, organism-based. In short, it runs like this: as §2
Series [15] can be described thus: Half life of the compound in 18 equiv of FeSO4 in aqueous acetonitrile assessed as N'-(5-bromo-2-cyanopyrimidin-4-yl)-N'-isobutyl-4-oxocyclohexanecarbohydrazide level by LC-MS analysis. It counts as physicochemical. To be noted: buffer. Summed up: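 Aqueous solution of compound treated with high concentration of iron(II) sulfate; mixture analysed by LCMS. Decomposition to the ketone product fitted to first-order decay kinetics to give the half-life.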

Activity calls are given as the source filed them. No cut-off for these calls is given here. Some results are limits rather than exact numbers.

A word on the IC50: it is the point on the concentration scale where inhibition reaches its midpoint. As a reminder, the CC50 is the concentration that lowers cell viability or growth by half. In the case of `CC(C)CN(NC(=O)C1CCC2(CC1)OOC1(OO2)C2CC3CC(C2)CC1C3)c1nc(C#N)ncc1Br` (stereo not given), the IC50 amounted to 16.4 nM in series [1], 58.1 nM in series [2] and 9.8 nM in series [3]. Also, the inhibition entry in series [4] was “Active”. The CC50 in series [5] was above 100000 nM; in series [6], 8000 nM. Moreover, the “Ratio CC50/IC50” value in series [7] is listed as above 10000; in [8] it was 816.

On to `O=C1C(O)=C([C@H]2CC[C@H](c3ccc(Cl)cc3)CC2)C(=O)c2ccccc21`, for which, in series [9], the outcome was Active.

As for `CC(C)CN(NC(=O)C1CCC2(CC1)OOC1(OO2)C2CC3CC(C2)CC1C3)c1ccnc(C#N)n1` (stereo not given), the IC50 in [1] turned out to be 909 nM; in series [2] it was 13.1 nM; in [3], 47.3 nM; in series [10], 30.3 nM. Moreover, in series [4], the inhibition entry is “inactive”. Further, the CC50 in [5] was above 100000 nM; in series [6] it was 900 nM. Further, the entries for the “Ratio CC50/IC50” value in series [7] and in series [8] were above 2114 and 19, respectively.

Consider `COc1cc(NC(C)CCCN)c2ncccc2c1` (stereo not given), for which the result in [11] was Active.

For the compound `N#Cc1ncc(Br)c(N(CC2CCCC2)NC(=O)C2CCC3(CC2)OOC2(OO3)C3CC4CC(C3)CC2C4)n1` (stereo not given), the results for the IC50 in series [1], in [2] and in series [3] were 112 nM, 70.7 nM and 29.5 nM, respectively. The figures for the CC50 in series [5] and in [6] were above 100000 nM and 5500 nM, respectively. The “Ratio CC50/IC50” value in [7] was above 3390; in [8] it was 186.

Turning to `CC(C)CN(NC(=O)C1CCC2(CC1)OOC1(OO2)C2CC3CC(C2)CC1C3)c1nc(C#N)ncc1Cl` (stereo not given), the IC50 is 3.4 nM in [1], 80.9 nM in [2], 33.8 nM in [3] and 53.3 nM in series [10]. Further, the inhibition result in series [4] was “Active”. Further, the values for the CC50 in [5] and in series [6] were above 100000 nM and 4500 nM, respectively. Besides, the “Ratio CC50/IC50” value in series [7] is above 2959; in series [8], 133. Further, the outcome in series [12] and in series [14] was Active. Moreover, in [13], the Activity came to 51%. Further, the t1/2 in [15] was determined as 5.1 h.

Turning to `CC(C)CN(NC(=O)C1CCC2(CC1)OOC1(OO2)C2CC3CC(C2)CC1C3)c1cc(Cl)nc(C#N)n1` (stereo not given), the IC50 in series [1] is 978 nM; in series [2] it was 28.4 nM; in series [3], 48.9 nM; in series [10], 37.7 nM. Further, the inhibition entry in series [4] was “inactive”. Moreover, the results for the CC50 in [5] and in series [6] were above 100000 nM and 1700 nM, respectively. Further, the figures for the “Ratio CC50/IC50” value in [7] and in series [8] were above 2045 and 35, respectively.

With `C[C@@H]1CC[C@H]2[C@@H](C)C(=O)O[C@@H]3O[C@@]4(C)CC[C@@H]1[C@]32OO4` [ARTEMISININ], the IC50 came to 36.2 nM in series [2], 14.1 nM in series [3] and 7.7 nM in series [10]. Also, the result in [9] and in series [11] was inactive.

As for `CC(C)CN(NC(=O)CC1CCC2(CC1)OOC1(OO2)C2CC3CC(C2)CC1C3)c1nc(C#N)ncc1Br` (stereo not given), the figures for the IC50 in series [1], in [2] and in series [3] were 95.1 nM, 18.9 nM and 22.8 nM, respectively. For the same compound, the inhibition result in [4] is “Active”. In addition, the CC50 in series [5] worked out at 85500 nM; in series [6], 2300 nM. Moreover, the “Ratio CC50/IC50” value in series [7] is given as 3750; in series [8] it was 101.

Take `CC(C)CN(NC(=O)C1CCC(=O)CC1)c1nc(C#N)ncc1Br`: the values for the IC50 in series [1], in series [2] and in [3] were 58.4 nM, 48.2 nM and 48.1 nM, respectively. The inhibition entry in series [4] is “Active”. Besides, the CC50 in series [5] and in series [6] was above 100000 nM each time. The “Ratio CC50/IC50” value in series [7] and in series [8] was above 2079 in each case. For the same compound, the result in [9] and in series [11] was Active.

For the compound `N#Cc1ncc(Br)c(N(NC(=O)C2CCC3(CC2)OOC2(OO3)C3CC4CC(C3)CC2C4)C2CCCCC2)n1` (stereo not given), the IC50 came to 25.3 nM in series [1], 78.5 nM in series [2], 22.4 nM in series [3] and 81.2 nM in [10]. The inhibition entry in [4] was “Active”. In addition, the CC50 in [5] was above 100000 nM; in series [6], 1400 nM. Also, the “Ratio CC50/IC50” value in series [7] is above 4464; in series [8], 63.
